Active and inactive are the calls of the source. The rule behind the calls is not given here. Where a SMILES comes first, the peptide text is derived from it. Bridges are numbered along the chain shown (N, C = ends). [ ]: non-standard residue; d: D form. The star is where a group is joined. NMe2Val = CC(C)[C@@H](C(=O)*)N(C)C; NMeI = CC[C@H](C)[C@H](NC)C(=O)O; NMeT = CN[C@H](C(=O)O)[C@@H](C)O; NMeL = CN[C@@H](CC(C)C)C(=O)O; dHiv = CC(C)[C@@H](O)C(=O)O; NMeA = CN[C@@H](C)C(=O)O; dNMeA = CN[C@H](C)C(=O)O

What is called IC50 is the concentration that gives 50% inhibition.

Data set [1] can be described thus: Stability in PBS at 37 degC assessed as parent intact compound remaining level at 50 uM after 24 hrs by RP-HPLC analysis. In kind it is physicochemical. The conditions noted are these: read-out: Stabilty. The procedure, abridged: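 50 μM compound in 10% DMSO/PBS without DTT or cathepsin B at 37 °C. Sampled at 0, 4, 8, 12 and 24 h and analyzed by RP-HPLC (C18, 10−100% CH₃CN/0.1% TFA over 20 min). Three repeats.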

Data set [2] is described as follows: Drug metabolism in PBS at 37 degC assessed as metabolite-1a formation at 50 uM in presence of DTT after 30 mins by RP-HPLC analysis. The essentials: (§1)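 50 μM conjugate (from 2 mM DMSO stock) in 10% DMSO/PBS with 150 μM DTT (final) at 37 °C. Aliquots taken at 30, 60 and 90 min for RP-HPLC: C18, 10−100% CH₃CN over 20 min in 0.1% TFA water, 0.5 mL/min, detection at 220 and 254 nm. Three repeats.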

Data set [3] is described as follows: Drug metabolism in PBS at 37 degC assessed as metabolite-1a formation at 50 uM in presence of DTT after 30 to 90 mins by RP-HPLC analysis. To be noted: time 30-90 min. The essentials: as §1
The nature of data set [4]: Drug metabolism in PBS at 37 degC assessed as parent compound disappearance at 50 uM in presence of DTT after 90 mins by RP-HPLC analysis. The essentials: as §1
In data set [5] the test system is BT-549. Put plainly: Cytotoxicity in human BT-549 cells assessed as reduction in cell viability incubated for 72 hrs by CCK8 assay. Type of data set: functional, cell-based. The procedure, abridged: (§2)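 CCK-8 viability assay with a 72 h treatment. Cells seeded at 3000−4000/well and preincubated overnight. Concentration gradient applied in quadruplicate. Then 10% CCK-8 for 1 h at 37 °C and A450 read. IC50 by log(inhibitor)-response fitting.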
For orientation: Tetrazolium dyes change colour on reduction, which living cells bring about.

Data set [6] deals with A549. Put plainly: Cytotoxicity in human A549 cells assessed as reduction in cell viability incubated for 72 hrs by CCK8 assay. Type of data set: functional, cell-based. The procedure, abridged:
as §2

The test system of data set [7] is BT-549. Put plainly: Cytotoxicity in human BT-549 cells assessed as reduction in cell viability incubated for 48 hrs in absence of GSH-OEt by CCK8 assay. The conditions noted are these: BT-549, 48 h. In kind it is functional, cell-based. The essentials:
(§3)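 Cells grown in high-glucose DMEM with 10% FBS and penicillin/streptomycin at 37 °C, 5% CO₂. 3000−4000 cells/well seeded and preincubated overnight. Treated with a concentration gradient in quadruplicate for 48 h. Medium then replaced with 10% CCK-8 in fresh medium for 1 h at 37 °C, A450 read. IC50 from log(inhibitor)-response fit, mean SD of three independent experiments.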

The subject of data set [8] is A549. The experiment in a line: Cytotoxicity in human A549 cells assessed as reduction in cell viability incubated for 48 hrs in absence of GSH-OEt by CCK8 assay. The conditions noted are these: A549, 48 h. Type of data set: functional, cell-based. The procedure, abridged: as §3
For data set [9], the system named is A549. The experiment in a line: Cytotoxicity in human A549 cells assessed as reduction in cell viability incubated for 48 hrs in presence of GSH-OEt by CCK8 assay. In kind it is functional, cell-based. To be noted: A549, 48 h. The procedure, abridged: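 A549 cells preincubated 2 h with 1 mM GSH-OEt, then exposed to compound for 48 h. Viability by CCK-8. Remaining steps: overnight-seeded cells (3000−4000/well), quadruplicate wells, 10% CCK-8 for 1 h at 37 °C, A450. IC50 by log(inhibitor)-response fit, mean of triplicate.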

Data set [10] can be described thus: Toxicity in Balb/c mouse assessed as induction of weight loss at 5 mg/kg, iv dosed every 2 days for total 10 times and measured on day 21. In kind it is organism-based. The conditions noted are these: in vivo, 504 h, time 21 day. The procedure, abridged: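 Six-week male Balb/c nude mice, n = 3 per group, given various doses by i.v. injection every 2 days. Body weight monitored.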

Data set [11] is described as follows: Toxicity in Balb/c mouse xenografted with human A549 cells assessed as induction of weight loss at 5 mg/kg, iv dosed every 2 days for total 10 times and measured on day 21. Type of data set: organism-based. The conditions noted are these: in vivo, 504 h, time 21 day. The procedure, abridged: (§4)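 Six-week male Balb/c nude mice; 1 × 10⁷ A549 cells washed in cold PBS, suspended in serum-free high-glucose DMEM, injected s.c. in right flank. At ~50 mm³ (L × W × 1/2 W), randomized into two groups, n = 7 each. 5 mg/kg in 10% DMSO/PBS (1 mg/mL) given i.v. via tail vein every 2 days ×10. Vehicle control 10% DMSO/PBS. Tumor size and body weight measured before each injection. Tumors excised and weighed at end.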
On the technique in general: In xenograft studies the graft and the host belong to different species.

Data set [12] in a line: Toxicity in Balb/c mouse xenografted with human A549 cells assessed as induction of side effect at 5 mg/kg, iv dosed every 2 days for total 10 times and measured on day 21. To be noted: in vivo. In kind it is organism-based. The essentials: as §4
The subject of data set [13] is A549. The experiment in a line: Antitumor activity against human A549 cells xenografted in Balb/c mouse assessed as reduction in tumor size at 5 mg/kg, iv dosed every 2 days for total 10 times and measured on day 21. Type of data set: functional, organism-based. The conditions noted are these: time 21.0 day. The essentials:
as §4

The test system of data set [14] is A549. Put plainly: Antitumor activity against human A549 cells xenografted in Balb/c mouse assessed as reduction in tumor growth at 5 mg/kg, iv dosed every 2 days for total 10 times and measured on day 21. In kind it is functional, organism-based. The conditions noted are these: time 21.0 day. The essentials:
as §4

Data set [15] relates to A549. The experiment in a line: Antitumor activity against human A549 cells xenografted in Balb/c mouse assessed as reduction in tumor mass at 5 mg/kg, iv dosed every 2 days for total 10 times and measured on day 21 relative to untreated control. In kind it is functional. The conditions noted are these: time 21 day. The procedure, abridged: as §4
Data set [16] relates to BT-549. Put plainly: Cytotoxicity in human BT-549 cells assessed as reduction in cell viability incubated for 48 hrs by CCK8 assay. In kind it is functional, cell-based. The essentials:
as §3

The subject of data set [17] is A549. The experiment in a line: Cytotoxicity in human A549 cells assessed as reduction in cell viability incubated for 48 hrs by CCK8 assay. In kind it is functional, cell-based. The procedure, abridged: as §3
Data set [18] is described as follows: Toxicity in Balb/c mouse assessed as induction of weight loss at 1 mg/kg, iv dosed every 2 days and measured on day 3. In kind it is organism-based. To be noted: in vivo, 72 h, time 3 day. The procedure, abridged:
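In vivo tolerability in six-week-old male Balb/c nude mice (n = 3 per group). Compounds were given intravenously every 2 days at various dosages, and body weight was followed over time.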

Regarding `CC[C@H](C)[C@H]1C(=O)N[C@@H](C)C(=O)N(C)[C@@H](CC(C)C)C(=O)N[C@@H](Cc2ccc(OC)cc2)C(=O)N(C)[C@H](C)C(=O)O[C@H](C)[C@H](N(C)C(=O)[C@H](CC(C)C)N(C)C(=O)[C@H](C)N(C)C(=O)[C@H](OC(=O)[C@H](C(C)C)[N+](C)(C)Cc2ccc(NC(=O)OCCSSCCn3cc(CCC(=O)NCCCC[C@@H]4NC(=O)[C@@H](Cc5ccc(O)cc5)NC(=O)[C@H](CC(=O)O)NC(=O)CNC(=O)[C@H](CCCNC(=N)N)NC4=O)nn3)cc2)C(C)C)C(=O)N(C)[C@@H](C)C(=O)N1C.O=C([O-])C(F)(F)F`, the remaining at 24 h, 50 µM in data set [1] was over 90%. Moreover, the Drug metabolism entry in data set [2] is “Metabolite detected”; in data set [3], “Metabolite detected”; in data set [4], 100%. The outcome with BT-549 [5], with A549 [6], with A549 [13] and in the data set on A549 [14] was Active. The IC50 was 0.311 µM with BT-549 [7], 0.262 µM in the data set on A549 [8] and 0.0206 µM with A549 [9]. In addition, the Activity entry in data set [10], in data set [11] and in data set [12] was “Non-Toxic” in each case. Further, the “fold change (FC)” value in the data set with A549 [15] is listed as 4.

On to `CC[C@H](C)[C@H]1C(=O)N[C@@H](C)C(=O)N(C)[C@@H](CC(C)C)C(=O)N[C@@H](Cc2ccc(OC)cc2)C(=O)N(C)[C@H](C)C(=O)O[C@H](C)[C@H](N(C)C(=O)[C@H](CC(C)C)N(C)C(=O)[C@H](C)N(C)C(=O)[C@H](OC(=O)[C@H](C(C)C)N(C)C)C(C)C)C(=O)N(C)[C@@H](C)C(=O)N1C` (NMe2Val-[dHiv][NMeA][NMeL][NMeT][NMeA][NMeI]A[NMeL]Y(Me)[dNMeA]; ester 4-C), for which the IC50 in the data set with BT-549 [16] (Homo sapiens, BT-549, 48 h, read-out: IC50) was 0.018 µM; with A549 [17] (Homo sapiens, A549, 48 h, read-out: IC50), 0.0191 µM. Moreover, the outcome with BT-549 [5] and in the data set with A549 [6] was Active. For the same compound, the Activity entry in data set [18] is given as “Toxic”.

Take `C#CCCC(=O)NCCCC[C@@H]1NC(=O)[C@@H](Cc2ccc(O)cc2)NC(=O)[C@H](CC(=O)O)NC(=O)CNC(=O)[C@H](CCCNC(=N)N)NC1=O`: the IC50 entry with BT-549 [16] (bt-549) and with A549 [17] (a549) was “Not Active” throughout. The outcome with BT-549 [5] and with A549 [6] was inactive.

Values taken from ChEMBL document CHEMBL4732139, “Novel N-Methylated Cyclodepsipeptide Prodrugs for Targeted Cancer Therapy” (J Med Chem, 2021).
